Calls of active or inactive are those of the source. No cut-off for these calls is given here.
Experiments:
PC-3 [1] = assay: Growth inhibition of human PC3 cells; format: functional
BT-549 = assay: Growth inhibition of human BT549 cells; format: functional
MCF7 = assay: Growth inhibition of human MCF7 cells assessed as cell growth at 1 nM relative to untreated control; format: functional; details: read-out: Activity
NCI-H522 [2] = assay: Growth inhibition of human NCI-H522 cells assessed as cell growth at 1 nM relative to untreated control; format: functional; details: read-out: Activity
NCI-H522 [3] = assay: Growth inhibition of human NCI-H522 cells assessed as cell growth at 1 uM relative to untreated control; format: functional; details: read-out: Activity
NCI-H322M [4] = assay: Growth inhibition of human NCI-H322M cells assessed as cell growth at 1 uM relative to untreated control; format: functional; details: read-out: Activity
UACC-257 [5] = assay: Growth inhibition of human UACC257 cells assessed as cell growth at 1 nM relative to untreated control; format: functional; details: read-out: Activity
HCT-116 [6] = assay: Growth inhibition of human HCT116 cells; format: functional
Procedure, shortened: (§1)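 Run externally at the National Cancer Institute as a 59-cell-line panel screen, with concentrations up to 100 μM. Growth was scored relative to control, where negative growth or total cell kill was possible. Data are in the Supporting Information.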

TK-10 = assay: Growth inhibition of human TK10 cells assessed as cell growth at 100 nM relative to untreated control; format: functional; details: read-out: Activity
HT-29 = assay: Growth inhibition of human HT-29 cells assessed as cell growth at 100 nM relative to untreated control; format: functional; details: read-out: Activity
PC-3 [7] = assay: Growth inhibition of human PC3 cells assessed as cell growth at 10 uM relative to untreated control; format: functional; details: read-out: Activity
LOX IMVI [8] = assay: Growth inhibition of human LOXIMVI cells assessed as cell growth at 100 nM relative to untreated control; format: functional; details: read-out: Activity
NCI-H322M [9] = assay: Growth inhibition of human NCI-H322M cells assessed as cell growth at 100 nM relative to untreated control; format: functional; details: read-out: Activity
786-0 = assay: Growth inhibition of human 786-0 cells assessed as cell growth at 10 uM relative to untreated control; format: functional; details: read-out: Activity
SNB-19 = assay: Growth inhibition of human SNB19 cells assessed as cell growth at 10 uM relative to untreated control; format: functional; details: read-out: Activity
SR = assay: Growth inhibition of human SR cells assessed as cell growth at 1 uM relative to untreated control; format: functional; details: read-out: Activity
MDA-MB-435 = assay: Growth inhibition of human MDA-MB-435 cells; format: functional; details: read-out: LC50 (the source's name)
SF-539 [10] = assay: Growth inhibition of human SF539 cells; format: functional; details: read-out: LC50 (the source's name)
SK-OV-3 = assay: Growth inhibition of human SKOV3 cells; format: functional
IGROV-1 = assay: Growth inhibition of human IGROV1 cells assessed as cell growth at 10 nM relative to untreated control; format: functional; details: read-out: Activity
ACHN [11] = assay: Growth inhibition of human ACHN cells assessed as cell growth at 1 uM relative to untreated control; format: functional; details: read-out: Activity
NCI-H460 = assay: Growth inhibition of human NCI-H460 cells assessed as cell growth at 1 uM relative to untreated control; format: functional; details: read-out: Activity
SN12C = assay: Growth inhibition of human SN12C cells assessed as cell growth at 1 nM relative to untreated control; format: functional; details: read-out: Activity
NCI-H226 [12] = assay: Growth inhibition of human NCI-H226 cells assessed as cell growth at 1 nM relative to untreated control; format: functional; details: read-out: Activity
UACC-257 [13] = assay: Growth inhibition of human UACC257 cells assessed as cell growth at 1 uM relative to untreated control; format: functional; details: read-out: Activity
LOX IMVI [14] = assay: Growth inhibition of human LOXIMVI cells; format: functional
Malme-3M = assay: Growth inhibition of human MALME-3M cells assessed as cell growth at 10 uM relative to untreated control; format: functional; details: read-out: Activity
COLO 205 = assay: Growth inhibition of human COLO205 cells assessed as cell growth at 10 nM relative to untreated control; format: functional; details: read-out: Activity
SK-MEL-28 = assay: Growth inhibition of human SK-MEL-28 cells assessed as cell growth at 1 uM relative to untreated control; format: functional; details: read-out: Activity
EKVX [15] = assay: Growth inhibition of human EKVX cells assessed as cell growth at 1 uM relative to untreated control; format: functional; details: read-out: Activity; procedure, shortened: as §1
EKVX [16] = assay: Growth inhibition of human EKVX cells assessed as cell growth at 1 nM relative to untreated control; format: functional; details: read-out: Activity; procedure, shortened: as §1
MOLT-4 = assay: Growth inhibition of human MOLT4 cells assessed as cell growth at 10 nM relative to untreated control; format: functional; details: read-out: Activity
HCT-116 [17] = assay: Growth inhibition of human HCT116 cells assessed as cell growth at 1 nM relative to untreated control; format: functional; details: read-out: Activity; procedure, shortened: as §1
CCRF-CEM = assay: Growth inhibition of human CCRF-CEM cells assessed as cell growth at 1 uM relative to untreated control; format: functional; details: read-out: Activity
A498 = assay: Growth inhibition of human A498 cells assessed as cell growth at 1 nM relative to untreated control; format: functional; details: read-out: Activity
RXF 393 = assay: Growth inhibition of human RXF393 cells assessed as cell growth at 1 nM relative to untreated control; format: functional; details: read-out: Activity
SF-295 = assay: Growth inhibition of human SF295 cells assessed as cell growth at 1 uM relative to untreated control; format: functional; details: read-out: Activity
UACC-62 = assay: Growth inhibition of human UACC62 cells assessed as cell growth at 10 nM relative to untreated control; format: functional; details: read-out: Activity
ACHN [18] = assay: Growth inhibition of human ACHN cells assessed as cell growth at 100 nM relative to untreated control; format: functional; details: read-out: Activity
LOX IMVI [19] = assay: Growth inhibition of human LOXIMVI cells assessed as cell growth at 1 nM relative to untreated control; format: functional; details: read-out: Activity
OVCAR-3 = assay: Growth inhibition of human OVCAR-3 cells assessed as cell growth at 100 nM relative to untreated control; format: functional; details: read-out: Activity
NCI-H226 [20] = assay: Growth inhibition of human NCI-H226 cells assessed as cell growth at 1 uM relative to untreated control; format: functional; details: read-out: Activity
SF-539 [21] = assay: Growth inhibition of human SF539 cells assessed as cell growth at 10 nM relative to untreated control; format: functional; details: read-out: Activity
HCT-15 = assay: Growth inhibition of human HCT15 cells assessed as cell growth at 100 nM relative to untreated control; format: functional; details: read-out: Activity; procedure, shortened: as §1
PC-3 [22] = assay: Decrease in DNA synthesis in human PC3 cells at 5 uM after 24 hrs by BrdU incorporation assay; format: functional, cell-based
Procedure, shortened: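 PC-3 cells were seeded at 2 × 10⁴ cells/well and exposed to 5 μM compound or DMSO for 24 h. BrdU incorporation was read by chemiluminescent cell proliferation ELISA on a luminometer. Background without anti-BrdU-peroxidase was subtracted and values were normalized to untreated control. Values are mean ± SEM.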

OVCAR-5 = assay: Growth inhibition of human OVCAR5 cells assessed as cell growth at 1 nM relative to untreated control; format: functional; details: read-out: Activity
PC-3 [23] = assay: Growth inhibition of human PC3 cells assessed as cell growth at 10 nM relative to untreated control; format: functional; details: read-out: Activity
[24] = read-out: LC50 (the source's name)

Compound COc1ccc2c(c1)[nH]c1c(C)c(OS(=O)(=O)c3cccc4c(N(C)C)cccc34)ccc12 has a GI50 (PC-3 [1]) of 39.3 µM, a TGI (PC-3 [1]) of over 100 µM and a CC50 (PC-3 [1]; [24]) of over 100 µM. For the same compound, the GI50 (BT-549) was 5.08 µM, the TGI (BT-549) was over 100 µM and the CC50 (BT-549; [24]) was over 100 µM. It also gave a growth at 0.001 µM (MCF7) of 95%, a growth at 0.001 µM (NCI-H522 [2]) of 109% and a growth at 1 µM (NCI-H522 [3]) of 50%. For the same compound, the growth at 1 µM (NCI-H322M [4]) was 52%, the growth at 0.001 µM (UACC-257 [5]) was 100% and the GI50 (HCT-116 [6]) was 4.38 µM. It also gave a TGI (HCT-116 [6]) of over 100 µM, a CC50 (HCT-116 [6]; [24]) of over 100 µM and a growth at 0.1 µM (TK-10) of 107%. For the same compound, the growth at 0.1 µM (HT-29) was 96%, the growth at 10 µM (PC-3 [7]) was 7% and the growth at 0.1 µM (LOX IMVI [8]) was 91%. For the same compound, the growth at 0.1 µM (NCI-H322M [9]) was 94%, the growth at 10 µM (786-0) was 6% and the growth at 10 µM (SNB-19) was 27%. The growth at 1 µM (SR) was 13%, the CC50 (MDA-MB-435) was over 100 µM and the CC50 (SF-539 [10]) was over 100 µM. The GI50 (SK-OV-3) was 5.47 µM, the TGI (SK-OV-3) was over 100 µM and the CC50 (SK-OV-3; [24]) was over 100 µM. The growth at 0.01 µM (IGROV-1) was 110%, the growth at 1 µM (ACHN [11]) was 43% and the growth at 1 µM (NCI-H460) was 9%. For the same compound, the growth at 0.001 µM (SN12C) was 96%, the growth at 0.001 µM (NCI-H226 [12]) was 91% and the growth at 1 µM (UACC-257 [13]) was 51%. It also gave a GI50 (LOX IMVI [14]) of 48.4 µM, a TGI (LOX IMVI [14]) of over 100 µM and a CC50 (LOX IMVI [14]; [24]) of over 100 µM. The growth at 10 µM (Malme-3M) was 12%, the growth at 0.01 µM (COLO 205) was 94% and the growth at 1 µM (SK-MEL-28) was 39%. It also gave a growth at 1 µM (EKVX [15]) of 35%, a growth at 0.001 µM (EKVX [16]) of 99% and a growth at 0.01 µM (MOLT-4) of 97%. The growth at 0.001 µM (HCT-116 [17]) was 100%, the growth at 1 µM (CCRF-CEM) was 1% and the growth at 0.001 µM (A498) was 93%. It also gave a growth at 0.001 µM (RXF 393) of 103%, a growth at 1 µM (SF-295) of 15% and a growth at 0.01 µM (UACC-62) of 83%. For the same compound, the growth at 0.1 µM (ACHN [18]) was 97%, the growth at 0.001 µM (LOX IMVI [19]) was 95% and the growth at 0.1 µM (OVCAR-3) was 97%. The growth at 1 µM (NCI-H226 [20]) was 51%, the growth at 0.01 µM (SF-539 [21]) was 95% and the growth at 0.1 µM (HCT-15) was 92%. For the same compound, the Activity (PC-3 [22]) was “Active”, the growth at 0.001 µM (OVCAR-5) was 107% and the growth at 0.01 µM (PC-3 [23]) was 100%.
